Screening results deposited in PubChem BioAssay by several laboratories.
In the library only some 8.2% were active in any assay of this set; here they are far more common.
SF-1 act: activates the human nuclear receptor SF-1; activation, % at 10 µM; 65,000 compounds, 1.9% hits; CHO-K1 Gal4-SF-1 LBD luciferase reporter; % increase over DMSO SF-1-specific signal;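 active = activation above the mean activation of all tested compounds plus 3 SD, cut at about 50% in these data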
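Assay system – CHO-K1 cells with Gal4–hSF-1 LBD chimera plus Gal4-driven luciferase · Quantity – 4,000 cells per well · Times – compound added 1 h post-seeding, 20 h exposure at 37 °C, 5% CO2 · Measured by – luciferase light emission · Benchmarks – DMSO and mock-transfected background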
D1 allo mod: D1 dopamine receptor (human) allosteric modulation. P21728. HEK293 D1, CRE-luciferase, dopamine EC30 potentiation; actives deviate in either direction. B-score at 10 µM. 58,000 compounds, 5.9% hits;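 active = luminescence count or its row- and column-corrected plate score outside the 99.7% band of the plate's sample wells, on either side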
Target sequence (P21728 whole entry, looked up): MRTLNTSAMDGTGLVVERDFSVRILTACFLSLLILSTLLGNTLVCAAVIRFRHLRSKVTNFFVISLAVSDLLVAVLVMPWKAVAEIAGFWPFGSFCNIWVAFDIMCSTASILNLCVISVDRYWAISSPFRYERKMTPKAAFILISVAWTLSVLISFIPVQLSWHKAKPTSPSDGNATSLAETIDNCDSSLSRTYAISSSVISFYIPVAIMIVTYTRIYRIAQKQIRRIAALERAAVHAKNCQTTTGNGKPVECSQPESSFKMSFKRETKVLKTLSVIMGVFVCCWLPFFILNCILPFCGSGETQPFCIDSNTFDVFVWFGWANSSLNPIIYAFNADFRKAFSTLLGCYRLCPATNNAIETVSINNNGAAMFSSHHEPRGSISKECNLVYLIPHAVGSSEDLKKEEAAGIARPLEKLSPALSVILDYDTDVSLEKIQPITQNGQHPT
M1 ag: agonists of M1 muscarinic receptor. CHO-M1 cells, Fluo-4 calcium fluorescence, agonist mode; stronger effect = higher value. B-score at 10 µM. 64,000 compounds, 3% hits. AID 626;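 active = fluorescence rise, raw or as B-score row- and column-corrected plate score, outside the 99.7% band of its plate's samples, either direction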
HePTP inh: human HePTP phosphatase inhibition | recombinant HePTP phosphatase activity, OD absorbance | inhibition, % at 20 µM | 110,000 compounds, 0.64% hits | P35236; in the data active = inhibition above about 50%;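 note: plate controls were vehicle for no effect and reference inhibitor for full effect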
M1 antagonist: antagonists of rat M1 muscarinic receptor | B-score at 10 µM | P08482 | CHO-M1 cells, Fluo-4 calcium, ACh EC80 antagonist mode; stronger effect = lower value | 64,000 compounds, 3.4% hits | AID 628;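 active = calcium fluorescence response, raw or row-and-column corrected B-score, differing from the plate sample mean either way at a set confidence level, mostly lower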
RORa activator: activators of human nuclear receptor RORA; CHO-K1 Gal4-RORA LBD luciferase reporter, luminescence; percent increase over mock-subtracted basal signal; 65,000 compounds, 1.5% hits; activation, % at 10 µM; P35398;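 active = activation above the mean of all tested compounds plus 3 SD, cut at about 49% in these data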;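 note: 0% = DMSO-treated RORA cells and 100% = added signal equal to DMSO minus mock-transfected cells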
D1 mod confirm: confirmation of human D1 dopamine receptor allosteric modulators; 2,200 compounds, 88% hits; shares compounds with D1 allo mod; AID 642; HEK293 D1 CRE-luciferase, dopamine EC30 potentiation; stronger effect = higher value; luminescence at 10 µM;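 active = luminescence in either of two replicates above the same-plate mean plus 3 SD of the low-dose dopamine control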
D1 no dopamine: activates D1 CRE-luciferase signal without dopamine present; shares compounds with D1 allo mod; HEK293 D1 CRE-luciferase, luminescence, no dopamine; stronger effect = higher value; luminescence at 10 µM; 1,900 compounds, 0.8% hits; in the data active = luminescence above about 3900
Isoprot counter: alters isoproterenol CRE-luciferase response in HEK293 cells | shares compounds with D1 allo mod | HEK293 D1 CRE-luciferase, isoproterenol EC30 counter-screen | calls only at 10 µM | 2,200 compounds, 63% hits;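 active = luminescence in either replicate above plate mean of wells with a partly effective reference agonist dose plus 3 SD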;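 note: isoproterenol raises cAMP through native beta-adrenoceptor Gs so signal bypasses D1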
Numbers without * were called inactive; i = inactive; nt = not tested or not shown; + = active, no number.

SMILES	SF-1 act	D1 allo mod	M1 ag	HePTP inh	M1 antagonist	RORa activator	D1 mod confirm	D1 no dopamine	Isoprot counter
CC(C)c1ccc(-c2nc(N3CCCC3)nc3n[nH]c(N)c23)cc1	20	0.05	0.18	1	-0.0024	48	nt	nt	nt
O=c1cc(Nc2ccc3c(c2)OCCO3)[nH]c(=O)n1C1CCCCC1	29	-0.33	-0.61	nt	0.03	48	nt	nt	nt
CCOC(=O)c1sc(=NC(=O)c2ccc(OC)c(OC)c2)n(C)c1C	15	-0.052	0.028	9	-0.39	-8	nt	nt	nt
CCN(CC)c1ccc(-n2c(O)c(C3=c4ccccc4=NC3=O)sc2=S)cc1	nt	nt	nt	-10	nt	nt	nt	nt	nt
N/C(=N/O)c1nc(N2CCCCC2)nc(N2CCCCC2)n1	10	5.2*	0.84	9	-1.3	-9	18416*	1644	+
CCOc1ccc(S(=O)(=O)Nc2ccc3c(c2)OCO3)c2cccnc12	13	4.8*	0.25	8	-0.031	12	9784*	1612	+
O=C(CCCn1c(SCC(=O)NC2CCCC2)nc2ccccc2c1=O)NCC1CCCO1 (stereo not drawn)	-2	0.38	-0.85	8	0.023	0	nt	nt	nt
Clc1cccc(NCc2nnc(SCc3ccccc3)o2)c1	6	3.2*	0.052	4	-0.43	-2	7948*	nt	i
CCC(C)[C@H](NC(=O)NCc1ccccc1Cl)C(=O)OC (stereo partly drawn)	-22	-0.87	-0.52	-12	0.074	-12	nt	nt	nt
CC(/C=N\NC(=O)c1cc(C(C)(C)C)[nH]n1)=C\c1ccccc1	nt	nt	nt	8	nt	nt	nt	nt	nt
Cc1ccc2c(c1)NC(c1cccs1)C1=C(CC(c3ccccc3)CC1=O)N2 (stereo not drawn)	nt	nt	nt	-8	nt	nt	nt	nt	nt
Cc1nc2scc(-c3cccs3)c2c(=O)n1-n1cccc1	-23	4.1*	0.31	14	0.5	6	9316*	1476	+
Cc1cc(C)n(-c2nc3c(c(=O)[nH]c(=O)n3C)n2C)n1	-3	1.8*	-0.19	5	0.58	11	5180	1016	i
CCC(=O)Nc1cc2c(cc1C(=O)CC)OCCO2	12	14*	0.38	10	-2	-7	12916*	1684	+
CC1=CC(C)(C)C(C(=O)O)C(C(=O)O)C1 (stereo not drawn)	-2	-0.0016	0.068	4	0.054	-5	nt	nt	nt
Nc1nc(SCC(=O)OCc2ccccc2)[nH]c(=O)c1NC(=O)c1ccco1	8	3.2*	0.46	1	0.028	-16	6284*	1856	i
COc1cc(C=C2C(=O)NC(=S)NC2=O)ccc1OCCO	nt	nt	nt	-1	nt	nt	nt	nt	nt
CCn1cc(C(=O)NCc2ccccc2OC)c(=O)c2cc(S(=O)(=O)N(C)C)ccc21	-7	7.8*	-0.68	4	-0.15	-7	13952*	1756	+
Cc1ccc(-n2cnc3c(sc4nccc(N(C)C)c43)c2=O)cc1	18	-1.5	-0.049	12	0.17	1	nt	nt	nt
COc1ccc(-c2nc(CN3CCC(C(=O)N4CCc5ccccc54)CC3)c(C)o2)cc1OC	4	2.8*	-0.47	1	-1.2	-15	6820*	1624	+
CCOC(=O)N1CCN(c2ccc(Cl)c(Cl)c2)CC1	-13	0.14	0.74	-2	-0.52	-6	nt	nt	nt
CCOc1cc(OCC)cc(C(=O)NCc2ccccc2)c1	nt	nt	nt	7	nt	nt	nt	nt	nt
CCc1ccc(-c2nc3cc(NS(=O)(=O)c4ccccc4)ccc3o2)cc1	nt	nt	nt	-3	nt	nt	nt	nt	nt
N=c1oc2ccc3ccccc3c2cc1-c1nnc2n1CCCCC2	0	0.081	1.1	-2	-0.17	0	nt	nt	nt
CSc1ncccc1C(=O)OCc1ccccc1F	29	10*	-0.35	-8	0.082	89*	16732*	1608	+
SMILES	SF-1 act	D1 allo mod	M1 ag	HePTP inh	M1 antagonist	RORa activator	D1 mod confirm	D1 no dopamine	Isoprot counter
Cc1ccc2c(c1)N(C(=O)CSc1nncn1C)C(C)(C)c1ssc(=S)c1-2	1	2.8*	nt	10	nt	16	6228*	nt	+
CCOC(=O)C1C(=O)NC(N2CCCCC2)=NC1c1ccccc1 (stereo not drawn)	-24	-0.06	nt	7	nt	0	nt	nt	nt
CCn1c(N2CCN(CC(=O)c3c(C)n(C)c4ccccc34)CC2)nc2c1c(=O)[nH]c(=O)n2C	4	3.5*	-0.028	2	-1.6	-8	8636*	1416	+
CSc1nnc2n(-c3ccccc3)c(=O)c3c4c(sc3n12)CCC4	-1	17*	-0.5	0	-0.038	-2	18696*	1684	+
CCOc1ccccc1C1C(C#N)=C(N)SC(N)=C1C#N	6	-0.089	-0.074	10	0.24	17	nt	nt	nt
CCN1CCN(C(c2cccs2)C(C)NC(=O)c2ccccc2OC)CC1 (stereo not drawn)	3	-0.17	0.45	3	0.6	9	nt	nt	nt
O=C1CC(c2ccncc2)c2cc3c(cc2N1)OCCO3 (stereo not drawn)	4	1.1	-0.8	4	0.027	-1	nt	nt	nt
N#CC1=C(N)N(c2ccccc2)C2=C(C(=O)CCC2)C1c1ccsc1 (stereo not drawn)	-1	8.3*	0.65	-5	0.6	11	17976*	1976	i
O=C1CC(c2ccc3c(c2)OCO3)c2cc3c(cc2N1)OCCO3 (stereo not drawn)	-15	11*	0.88	-11	-1.2	-10	11940*	1824	+
C=C(C)Cn1c(SCC#N)nc2ccccc2c1=O	-6	16*	-0.033	13	-1	-1	15044*	1640	+
COc1cccc(-n2nnc3c(=O)n(CC(=O)OCc4ccccc4)cnc32)c1	8	0.044	0.084	nt	-0.13	-3	nt	nt	nt
Cc1cnc(N)c2c(=O)oc3ccccc3c12	4	9.8*	0.0059	5	0.73	-2	17776*	nt	+
Cn1c(SCC(=O)N2CCN(c3ccccc3)CC2)nnc1-c1cc2ccccc2o1	10	-0.022	1	-6	0.17	-8	nt	nt	nt
O=C1N=C(N2CCOCC2)S/C1=C1\C(=O)N(Cc2ccccc2)c2ccc(Br)cc21	15	2.1	nt	-5	nt	12	nt	nt	nt
Cc1ccc(C)c(NC(=O)CSc2nc3c(c(=O)n2C)SC(C)C3)c1 (stereo not drawn)	-5	0.76	-0.72	3	-0.29	-5	nt	nt	nt
COC(=O)Oc1c(Br)c(=O)oc2ccccc12	-19	-1.1	0.024	-5	-0.71	20	nt	nt	nt
CC(=NCc1ccco1)c1c(O)n(C2CCCCC2)c(=O)[nH]c1=O	15	11*	0.16	12	-0.054	-16	14172*	1048	+
CCOC(=O)c1cc2c(=O)n3ccccc3nc2n(CC(C)C)c1=NC(=O)c1ccco1	18	8.3*	-0.015	-10	-0.77	-3	18960*	1364	+
COc1ccc(C2=Nn3c(nnc3-c3ccccc3)SC2)cc1OC	42	29*	-0.56	10	0.56	12	21404*	nt	+
